Assay results published in ChEMBL document CHEMBL1671856, “Chemical target validation studies of aminopeptidase in malaria parasites using alpha-aminoalkylphosphonate and phosphonopeptide inhibitors” (Antimicrob Agents Chemother, 2008).

Assays:
Plasmodium falciparum [1] = assay: Antimalarial activity against Plasmodium falciparum 3D7 infected in O-positive human erythrocytes after 72 hrs; assay type: functional, organism-based; settings: 3D7, 72 h
Method in brief: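 Asynchronous asexual blood-stage P. falciparum 3D7 were cultured in O+ erythrocytes and exposed to compounds for 72 h. Growth was read by the spectrophotometric parasite lactate dehydrogenase absorbance assay. IC50 values were determined graphically from dose-response curves.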

[2] = target: T1, Leucine aminopeptidase (Plasmodium falciparum 3D7) (UniProt Q8IL11); assay: Inhibition of leucyl aminopeptidase activity in Plasmodium falciparum 3D7 at 10 uM using Leu-AMC as a substrate by spectrophotometer
T1 sequence (whole entry): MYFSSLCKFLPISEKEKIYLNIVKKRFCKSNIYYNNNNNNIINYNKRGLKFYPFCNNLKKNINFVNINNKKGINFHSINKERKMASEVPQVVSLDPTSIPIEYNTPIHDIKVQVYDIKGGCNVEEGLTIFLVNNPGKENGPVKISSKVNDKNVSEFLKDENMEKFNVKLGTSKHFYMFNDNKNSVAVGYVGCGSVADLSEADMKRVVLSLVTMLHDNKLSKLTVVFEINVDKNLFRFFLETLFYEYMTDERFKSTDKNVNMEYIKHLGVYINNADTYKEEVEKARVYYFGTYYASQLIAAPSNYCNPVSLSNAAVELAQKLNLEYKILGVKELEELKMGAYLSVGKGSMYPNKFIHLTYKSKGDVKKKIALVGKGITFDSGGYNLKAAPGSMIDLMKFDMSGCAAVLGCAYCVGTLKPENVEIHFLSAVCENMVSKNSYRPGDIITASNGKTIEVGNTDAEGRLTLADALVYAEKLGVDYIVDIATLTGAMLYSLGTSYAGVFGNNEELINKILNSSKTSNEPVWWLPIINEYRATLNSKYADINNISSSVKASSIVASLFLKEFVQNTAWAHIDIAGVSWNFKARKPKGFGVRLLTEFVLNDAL
Method in brief: (§1)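 Cytosolic extract came from free parasites released from infected erythrocytes, then three freeze-thaw cycles and centrifugation at 12,000 x g, 4°C, 20 min. Extract (25 µg/ml final) was preincubated with 0.1 or 10 µM inhibitor in 50 mM Tris-Cl pH 8.0, with or without 1 mM CoCl2, for 15 min at 37°C. Leu-AMC or Ala-AMC (10 µM final) was added. AMC release was read over 30 min (ex 370/em 440 nm).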

[3] = target: T1, Leucine aminopeptidase (Plasmodium falciparum 3D7); assay: Inhibition of leucyl aminopeptidase activity in Plasmodium falciparum 3D7 at 0.1 uM using Leu-AMC as a substrate by spectrophotometer; method in brief: as §1
Plasmodium falciparum [4] = assay: Inhibition of alanyl aminopeptidase activity in Plasmodium falciparum 3D7 at 10 uM using Ala-AMC as a substrate by spectrophotometer; method in brief: as §1
Plasmodium falciparum [5] = assay: Inhibition of alanyl aminopeptidase activity in Plasmodium falciparum 3D7 at 0.1 uM using Ala-AMC as a substrate by spectrophotometer; method in brief: as §1
[6] = Inhibition of porcine kidney leucyl aminopeptidase; design: species or system Sus scrofa
Aminopeptidase N = target: T2, Aminopeptidase N (Sus scrofa, UniProt P15145); assay: Inhibition of pig kidney microsomal aminopeptidase N
T2 sequence (P15145 whole entry): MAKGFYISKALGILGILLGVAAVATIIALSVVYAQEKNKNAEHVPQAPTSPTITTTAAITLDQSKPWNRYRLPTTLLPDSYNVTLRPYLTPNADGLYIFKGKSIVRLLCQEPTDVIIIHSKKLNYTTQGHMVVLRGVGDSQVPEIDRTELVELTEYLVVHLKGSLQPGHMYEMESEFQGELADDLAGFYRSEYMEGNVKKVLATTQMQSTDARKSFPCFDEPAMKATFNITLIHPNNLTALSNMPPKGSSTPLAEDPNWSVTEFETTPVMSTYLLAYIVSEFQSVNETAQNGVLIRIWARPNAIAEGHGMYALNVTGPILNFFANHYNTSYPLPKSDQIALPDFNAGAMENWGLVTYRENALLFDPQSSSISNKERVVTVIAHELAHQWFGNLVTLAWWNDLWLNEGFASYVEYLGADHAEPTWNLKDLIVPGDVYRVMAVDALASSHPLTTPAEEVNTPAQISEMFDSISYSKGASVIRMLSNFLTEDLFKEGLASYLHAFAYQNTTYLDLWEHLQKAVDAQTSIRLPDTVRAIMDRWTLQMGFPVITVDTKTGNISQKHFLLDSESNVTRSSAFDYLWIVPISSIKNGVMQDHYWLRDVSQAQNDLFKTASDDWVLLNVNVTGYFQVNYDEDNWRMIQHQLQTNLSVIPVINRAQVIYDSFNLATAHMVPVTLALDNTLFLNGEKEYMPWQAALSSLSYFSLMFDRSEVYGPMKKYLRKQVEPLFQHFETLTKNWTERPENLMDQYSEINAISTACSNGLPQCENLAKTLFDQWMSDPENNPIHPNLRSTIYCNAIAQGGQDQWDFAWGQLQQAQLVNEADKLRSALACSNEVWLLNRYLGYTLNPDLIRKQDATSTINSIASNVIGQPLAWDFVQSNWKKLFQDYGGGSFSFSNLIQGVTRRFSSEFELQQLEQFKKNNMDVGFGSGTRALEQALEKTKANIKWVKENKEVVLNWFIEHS

[7] = target: T1, Leucine aminopeptidase (Plasmodium falciparum 3D7); assay: Inhibition of leucyl aminopeptidase activity in Plasmodium falciparum 3D7 at 10 uM using Leu-AMC as a substrate by spectrophotometer in presence of 1 mM CoCl2
[8] = target: T1, Leucine aminopeptidase (Plasmodium falciparum 3D7); assay: Inhibition of leucyl aminopeptidase activity in Plasmodium falciparum 3D7 at 0.1 uM using Leu-AMC as a substrate by spectrophotometer in presence of 1 mM CoCl2
[9] = target: T1, Leucine aminopeptidase (Plasmodium falciparum 3D7); assay: Inhibition of leucyl aminopeptidase activity in Plasmodium falciparum 3D7 harboring tPfAP-M17 gene at 0.1 uM using Leu-AMC as a substrate by spectrophotometer in presence of 1 mM CoCl2

Row | Structure (SMILES) | IC50 (Plasmodium falciparum [1]) | inhibition [2] | inhibition [3] | inhibition at 10 µM (Plasmodium falciparum [4]) | inhibition at 0.1 µM (Plasmodium falciparum [5]) | Ki [6] | Ki (Aminopeptidase N) | inhibition [7] | inhibition [8] | inhibition [9]
1 | NC(CCCC1CCCCC1)P(=O)(O)O (racemic) | 14 µM | 95% | 17% | 95% | 15% | 9.57 µM | 41.6 µM | 91% | 51% | 34%
2 | NC(CCC1CCCCC1)P(=O)(O)O (racemic) | 15 µM | 94% | 17% | 94% | 13% | 0.21 µM | 37.1 µM | 91% | 43% | 67%
3 | NC(CCCCc1ccccc1)P(=O)(O)O (racemic) | 22 µM | 97% | 28% | 97% | 28% | 0.33 µM | 3.69 µM | 92% | 25% | 61%
